hIAP act: increases human intestinal alkaline phosphatase activity; P09923; purified human IAP, CDP-Star luminescence, 30 min; stronger effect = higher value; 1 = vehicle-only enzyme, 0 = enzyme-free background; activation factor at 10 µM; 330,000 compounds, 0.16% hits;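 active means activation factor of the enzyme at least 2-fold when tested at 20 µM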
bIAP inhibitor: blocks bovine intestinal alkaline phosphatase activity. purified bovine IAP, CDP-star luminescence, 30 min. inhibition, % at 20 µM. 190,000 tested, under 10 active;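 active means over 50% inhibition of intestinal alkaline phosphatase at 20 µM in the single-dose screen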
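Incubation: 30 min reaction at room temperature / Material: purified bovine intestinal alkaline phosphatase (IAP) enzyme / Input: enzyme at 1/65,000,000 dilution / Dosing: 20 µM single dose / Signal: CDP-star luminescence signal / Reagent: CDP-star chemiluminescent phosphatase substrate, 30 µM final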
hIAP block: blocks human intestinal alkaline phosphatase; inhibition, % at 10 µM; 330,000 compounds, 0.12% hits; P09923; AID 2544; purified IAP, CDP-Star luminescence, 30 min;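 active means inhibition reaching a set limit with compound at 10 µM in the primary screen, cut at about 35% in these data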;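 further: plate controls were DMSO wells with enzyme for no effect and no-enzyme buffer wells for full effect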
mIAP activ: increases mouse intestinal alkaline phosphatase activity. muIAP, CDP-Star luminescence, 30 min; stronger effect = higher value; 1 = vehicle-only enzyme signal, 0 = enzyme-free wells. activation factor at 10 µM. 330,000 compounds, 0.24% hits. AID 2805;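 active means activation factor of at least 2 at 20 µM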
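System: Mouse IAP enzyme | Also added: CDP-Star substrate | Dosing: Compounds dispensed in DMSO | Schedule: 30 min enzyme-substrate-compound incubation at room temperature | Technique: Chemiluminescence readout | Control set: DMSO-only wells and no-enzyme negative control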
mIAP inh: blocks mouse intestinal alkaline phosphatase; purified mouse IAP, CDP-Star luminescence, 30 min; 330,000 compounds, 0.2% hits; inhibition, % at 10 µM;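 active means inhibition of at least 40% at 10 µM in the primary screen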;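 further: plate controls were DMSO with enzyme for no effect and no enzyme wells for full effect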
bIAP activator: intestinal alkaline phosphatase (bovine) activation; purified bovine IAP, CDP-star luminescence, 30 min; stronger effect = higher value; fold of DMSO-control signal, blank-subtracted; 200,000 compounds, 0.17% hits; activation factor at 20 µM;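 active means activation factor of 2 or more at 20 µM, a signal rise over negative controls twice the positive control's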
mIAP inh conf: mouse IAP inhibition confirmation | shares compounds with mIAP inh | inhibition, % at 10 µM | AID 434971 | 11,000 compounds, 4.7% hits | purified mouse IAP, CDP-Star luminescence, 30 min;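 active means inhibition of at least 40% at 10 µM in either of the two replicates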;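 further: plate controls were DMSO wells with enzyme for no effect and buffer wells lacking enzyme for full effect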
* marks the source's active call; other numbers are inactive results; i = inactive; x = no result shown. In the library only some 0.77% were active in any assay of this set; here they are far more common.

SMILES	hIAP act	bIAP inhibitor	hIAP block	mIAP activ	mIAP inh	bIAP activator	mIAP inh conf
CCNC(=S)NNC(=O)CSc1nc2ccccc2n1C	0.948	x	5.2	0.911	8.9	x	x
N#CC(C#N)=C(Nc1ccc(F)cc1)SCc1cccc(F)c1	0.931	4.6	6.9	0.973	2.7	1	x
O=C(CCNS(=O)(=O)c1ccccc1)NNC(=O)c1csc(N2CCOCC2)n1	1.91	x	-90.6	0.813	18.7	x	x
O=C(NC(=S)N1CCCC1)c1ccccc1Cl	1.1	x	-10.0	1.02	-1.9	x	x
Cc1ccc(C(=O)Nc2nnc(CC(=O)N/N=C/c3ccc(O)c(O)c3)s2)cc1	0.844	x	15.6	0.425	57.5*	x	78.6*
O=C(CSc1nc2ccccc2c(=O)[nH]1)c1ccc(O)c(O)c1	0.934	x	6.6	0.378	62.2*	0.1	72.1*
CCOc1ccc(NC(=O)CN2CCCC2c2cccs2)cc1S(=O)(=O)N1CCCCC1 (centres undefined)	0.94	x	6.0	1.11	-11.1	x	x
CCOC(=O)CSC1=Nc2ccccc2C2=NC(CC(=O)NCc3ccc4c(c3)OCO4)C(=O)N12 (centres undefined)	0.799	-1.9	20.1	0.558	44.2*	1	58.9*
CCN(C(=O)COC(=O)CSc1ccccc1)c1c(N)n(Cc2ccccc2)c(=O)[nH]c1=O	0.995	x	0.5	1.04	-4.5	x	x
C#CCOCCOCCOCCNc1nc(N2CCN(C(=O)CCCCCCCCCCNC(=O)[C@H]([C@@H](C)CC)n3cc(CCCCN=C(N)N)nn3)CC2)nc(N2CCN(C(=O)CCCCCCCCCCNC(=O)[C@H](CCCN=C(N)N)n3cc(C[C@@H](C)CC)nn3)CC2)n1	1.49	x	-48.7	4.43*	-343.3	x	i
Cc1cccc(-c2n[nH]c(=S)n2/N=C/C=C/c2ccco2)c1	1.08	x	-8.3	0.539	46.1*	x	53.4*
CCN1C(=O)/C(=c2\o/c(=C3\C=Cc4ccccc4N3CC)c(=O)n2CC)SC1=S	x	38.0	x	x	x	0.6	x
CCCCn1c(N)c(N(CCOC)C(=O)CSc2nnc(C)n2-c2ccc(OC)cc2)c(=O)[nH]c1=O	0.968	x	3.2	0.985	1.5	x	x
COc1ccc(C2CC(c3ccccc3C(F)(F)F)=NN2c2ccc(S(N)(=O)=O)cc2)cc1 (centres undefined)	x	x	x	2.23*	-122.6	x	-121.0
Cc1cc(O)c(N=Cc2cc3c(cc2[N+](=O)[O-])OCO3)cc1C	1.34	x	-34.5	0.492	50.8*	x	59.9*
COC(=O)N/N=C/c1ccc([N+](=O)[O-])o1	0.903	19.9	9.7	0.763	23.7	0.8	x
C[C@H](CO)N1C[C@H](C)[C@@H](CN(C)S(=O)(=O)c2cccs2)Oc2ccc(NC(=O)Nc3ccccc3)cc2C1=O	1.01	x	-1.3	3.21*	-221.1	x	-152.1
O=C(Nc1ccccc1)Nc1cc(Cl)cc(Cl)c1	1.19	12.5	-19.4	4.84*	-383.6	0.9	-240.7
O=C(Nc1cccc(-c2cccc(Cl)c2)c1)C1CCN(Cc2ccc(CO)o2)CC1	1.12	x	-11.6	3.96*	-295.6	x	-161.0
COc1ccc(-c2ccc(/C=C(\NC(=O)c3ccccc3)C(=O)N3CCOCC3)o2)cc1	0.945	-4.0	5.5	0.947	5.3	1	x
Cc1cc(NC(=O)c2ccc(N3C(=O)CCC3=O)cc2)no1	1	7.9	-0.4	1.01	-1.4	0.9	x
Cc1cc(C)n(-c2ccc(C(=O)OCC(=O)N3CCN(c4ccccc4)CC3)cc2)n1	1.05	x	-5.4	1.14	-14.0	x	x
COc1ccc(OC)c(NC(=O)c2cc(-c3cc(C)cc(C)c3O)n[nH]2)c1	1.58	x	-57.9	1.02	-1.6	x	x
O=C(NCC1CC1(Cl)Cl)Nc1ccc(Cl)c(Cl)c1 (centres undefined)	1.06	x	-5.6	2.93*	-192.8	x	-152.6
O=C(NNC(=O)c1cc2cc(Br)ccc2oc1=O)c1ccc(O)cc1O	1.05	30.7	-5.0	0.233	76.7*	0.7	81.7*

From PubChem
